In the library only some 2.9% were active in any assay of this set; here they are far more common.
Arr AP2 block – inhibitors of beta-arrestin/AP2 binding, primary screen, biochemical, GPCR trafficking, flow cytometry; beta-arrestin 1 C-terminal peptide binding to AP2 beta2-adaptin appendage (human); FITC-arrestin peptide / GST-AP2 beads; AP2 beta2 appendage carries R879A mutation; inhibition, % at 10 µM; hit rate 0.31% among 340,000;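 active = inhibition above a set limit, near 3 SD of compounds lacking own fluorescence, cut at about 54% in these data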;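 note: plate controls were DMSO wells for no effect and 5 µM unlabelled arrestin peptide for full effect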
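Material – GST-tagged AP2 beta2-adaptin appendage (R879A) on 4 µm glutathione beads · Probe or stimulus – fluorescein-tagged arrestin peptide at 50 nM final · Timing – 12 min plus 1 h, RT · Detection – bead flow cytometry, FITC channel · Read-out basis – inhibition as reduced fluorescein signal on beads, percent · Medium – PBS plus Tween 20 (0.05%) and BSA (0.1%)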
ADAM17 inh – ADAM17 inhibitors, primary screen, biochemical, QFRET. Disintegrin and metalloproteinase domain-containing protein 17 (Homo sapiens), P78536. recombinant ADAM17, EDANS/DABCYL FRET peptide cleavage. inhibition, % at 6.95 µM. hit rate 0.83% among 370,000. AID 720648, 2013;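 active = inhibition above the mean of compounds lying between control limits plus 3 SD, set per campaign, cut at about 8.5% in these data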;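 note: 0% = DMSO-only wells as the low control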
ADAM10 inh – human ADAM10 inhibitors, primary screen, biochemical, QFRET, HTS; Disintegrin and metalloproteinase domain-containing protein 10 (Homo sapiens), O14672; recombinant ADAM10, EDANS/DABCYL FRET peptide cleavage, 3 h; inhibition, % at 7 µM; hit rate 0.62% among 370,000; AID 720582, 2013;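 active = inhibition above a per-campaign cutoff equal to the mean of compounds falling between control-based bounds plus 3 SD, cut at about 20% in these data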;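 note: 0% = DMSO wells while the 100% control is not disclosed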
Target sequence (O14672 214-748 limits assumed): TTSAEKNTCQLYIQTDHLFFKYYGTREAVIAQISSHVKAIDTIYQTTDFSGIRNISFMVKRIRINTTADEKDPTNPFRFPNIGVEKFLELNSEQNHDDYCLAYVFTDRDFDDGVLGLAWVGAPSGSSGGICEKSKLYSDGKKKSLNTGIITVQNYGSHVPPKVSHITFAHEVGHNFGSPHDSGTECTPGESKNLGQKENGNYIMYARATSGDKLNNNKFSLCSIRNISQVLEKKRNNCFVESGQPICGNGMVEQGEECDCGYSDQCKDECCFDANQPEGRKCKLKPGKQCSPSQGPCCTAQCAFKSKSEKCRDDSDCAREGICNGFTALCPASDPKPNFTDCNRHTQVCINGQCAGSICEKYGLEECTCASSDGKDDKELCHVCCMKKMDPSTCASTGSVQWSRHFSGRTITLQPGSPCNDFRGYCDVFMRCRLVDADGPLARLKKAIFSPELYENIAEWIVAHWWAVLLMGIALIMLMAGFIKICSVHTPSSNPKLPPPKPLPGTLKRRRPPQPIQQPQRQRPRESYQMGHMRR
FAS-TE inh – FAS thioesterase domain inhibitors, primary screen, biochemical, fluorescence intensity, uHTS. AID 602261, 2012. hit rate 0.67% among 360,000. recombinant FAS-TE, OMFH fluorogenic substrate, fluorescence endpoint. Fatty acid synthase (Homo sapiens), P49327. inhibition, % at 15 µM;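 active = compounds whose normalised, plate-corrected inhibition of enzyme fluorescence in the single-dose primary screen is 50% or more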;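 note: 0% = DMSO with enzyme and 100% = substrate without enzyme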
CaV13 FRET inh – Primary screen for inhibitors of IQ motif and Ca2+-dependent inactivation inhibitor domain binding in CACNA1D, Förster resonance energy transfer in living cells, …; AID 743397; inhibition, % at 12.3 µM; hit rate 0.098% among 340,000; HEK cells, CFP/YFP FRET ICDI-IQ, plate reader, 10 min; percent FRET-ratio fall versus neutral wells;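 active = mean replicate inhibition of at least 30% and at least 1% of replicates passing that level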;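 note: 0% = median of the neutral control wells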
CendR NRP1 mod – modulators of CendR peptide binding to NRP-1, primary screen, biochemical, fluorescence polarization, uHTS. Neuropilin-1 (Homo sapiens), O14786. FAM-RPARPAR peptide binding to NRP-1. inhibition, % at 25 µM. hit rate 0.85% among 360,000. AID 602438, 2012;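 active = inhibition or corrected inhibition above about 18%, plus a signal ratio from 0.5 to 1.5, limit read from the data, passing the limit was not always enough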
* = called active by the depositor; i = inactive; . = no result given.

SMILES	Arr AP2 block	ADAM17 inh	ADAM10 inh	FAS-TE inh	CaV13 FRET inh	CendR NRP1 mod
CCOc1cc(C(=O)N(CC)CC(=O)Nc2c(F)cccc2F)ccc1OCC(=O)N1CCCCC1	-5.9	-0.8	-15.9	-7.6	-5.5	-0.4
CC(=O)c1cc(-c2ccc(Cl)c(Cl)c2)c(=O)n2c1CCC2	.	-13.5	-14.8	.	.	.
O=C(COc1ccc(Cl)cc1Br)N1CCN(c2ccccc2)CC1	-1.8	-0.9	-2.6	22.5	.	33.9*
CCn1cc(C(=O)NCc2cccs2)c(=O)c2ccc(C)nc21	13.0	-2.5	-0.8	-3.7	.	27.8*
COc1cc(/C=C2\N=C(c3ccccc3)OC2=O)ccc1OC(C)=O	2.4	-5.0	3.5	0.5	-20.0	-22.9
CC(C)C[C@H]1COCCS(=O)(=O)N1Cc1ccccc1F	2.1	-0.6	-1.6	-1.5	-9.6	25.3*
c1ccc(Cn2ccc3ccc(-c4ccc5ccn(Cc6ccc7ccccc7c6)c5c4)cc32)cc1	.	-12.2	-32.4	.	.	.
Cc1cc(S(=O)(=O)NC2CCCCC2)ccc1OCC(=O)N1CCOCC1	1.5	.	.	-4.8	-5.4	27.0*
CCCCOCCCNC(=O)C[C@H]1C[C@@]2(C(=O)OC)C(=C[C@H](COCc3ccccc3)O[C@@H]2C)N(CCC2=CCCCC2)C1=O	.	2.6	4.6	.	-6.5	.
CCOC(=O)CSc1ccc(S(=O)(=O)N(C)C2CCCCC2)cc1[N+](=O)[O-]	-10.3	6.0	23.6*	24.7	-8.0	-0.2
O=C(c1cccc(Cl)c1)N1CCC(=O)N(C(COCc2ccccc2)Cc2ccccc2)CC1 (stereo not given)	2.5	7.3	8.2	12.5	55.3*	16.2
CN1CCN(C(=O)c2ccc(N(C)S(=O)(=O)c3cccs3)cc2)CC1	2.5	-3.5	-12.9	-5.0	-6.5	22.1*
O=C(N/N=C/c1cc(Br)c(Br)o1)c1cccnc1	.	1.5	-8.6	-7.3	-4.2	31.2*
O=C(CSc1nnc(C2CC2)n1-c1ccccc1)N1CCNC1=O	-27.9	2.0	-7.2	-3.6	-6.5	19.9*
CCCn1c(NC(=O)c2ccccc2)nc(Cc2ccccc2)c1-c1ccc(OC)cc1	.	0.6	0.5	.	.	.
COc1ccc(CNC(=O)c2cc(-c3ccccc3)c(N3CCOCC3)s2)cc1OC	.	6.8	7.7	.	.	.
O=C(CSCc1ccccc1)Nc1ccc(S(=O)(=O)N2CCOCC2)cc1	-6.3	-1.4	-2.6	3.1	.	27.2*
CCOC1=C2[C@@H](CN(S(=O)(=O)c3ccc(C)cc3)[C@H]2c2ccccc2F)[C@H]2C(=O)N(c3ccccc3)C(=O)[C@H]2C1	.	-1.3	-16.7	31.6	-3.5	-5.9
O=C(NC(NC(=S)Nc1ccccc1C(=O)O)C(Cl)(Cl)Cl)c1ccco1 (stereo not given)	0.8	-19.9	-52.4	0.3	-4.7	-16.8
Cc1n[nH]c(=O)nc1NCc1ccccc1	30.2	-3.1	1.6	-7.1	-3.9	-11.4
O=C(COC(=O)CN1CCSC1=O)Nc1ccc(F)cc1Cl	-1.5	-0.9	-1.8	-5.7	-16.5	6.3
CCN(C(=O)COc1ccc(C(C)=O)cc1)c1cccc2ccccc12	0.6	4.6	-6.0	10.4	-2.8	36.0*
O=C1[C@H]2[C@@H](c3ccc(Cl)cc3)N3C(=O)N(c4cccc(Cl)c4)C(=O)[C@@]3(Cc3ccc(Cl)cc3)[C@H]2C(=O)N1C1CCCCC1	16.1	-4.6	-1.3	93.7*	-5.4	-6.0
CC(=O)Nc1ccc(C(=O)NCC(c2ccco2)N(C)C)cc1 (stereo not given)	11.3	-8.2	-10.5	-8.0	.	10.0
CC(C)CNC(=O)C1CSCCS(=O)(=O)N1Cc1ccc(F)cc1 (stereo not given)	.	0.0	2.7	.	.	.
SMILES	Arr AP2 block	ADAM17 inh	ADAM10 inh	FAS-TE inh	CaV13 FRET inh	CendR NRP1 mod
O=C(NC1CCCCC1)Oc1cc2oc(=O)sc2cc1Br	-20.8	4.4	26.3*	11.9	-4.0	2.3
COc1cccc(NC(=O)CN(C)C(=O)C23CC4CC(CC(Cl)(C4)C2)C3)c1	28.2	-1.0	-0.4	17.5	-3.1	32.8*
Nc1nnc(SCc2ccc(Cl)cc2)s1	-5.2	0.3	2.2	-1.4	.	25.8*
COc1ccc(C(=O)Nc2c(F)c(F)c(F)c(F)c2F)c(OC)c1	11.4	-3.0	-6.0	2.8	-6.6	20.2*
O=S(=O)(NCc1nnnn1-c1ccc(F)cc1)c1ccc(F)cc1	.	-7.0	-10.9	-1.4	-4.8	19.6
CC(=O)Nc1ccc(OCC(=O)c2cc(C)ccc2C)cc1	18.5	5.5	7.5	-3.6	-5.9	-1.0
CC(C)c1cc(C(=O)OCC(=O)NC2CCS(=O)(=O)C2)c(O)c(C(C)C)c1 (stereo not given)	.	0.0	-2.6	-2.5	-14.1	-5.7
C[C@@H]1ON(C)[C@H]2C[C@H]3c4cc(-c5cc6ccccc6o5)ccc4CCN3C[C@@H]12	.	-50.1	-203.6	.	-4.7	.
CCS(=O)(=O)c1ccc(C=NNc2nc3ccccc3o2)cc1	14.9	0.2	-3.5	4.4	-10.2	18.3*
CC(NNC(=S)N1CCN(c2ccccn2)CC1)c1nccc2ccccc12 (stereo not given)	-4.6	-10.7	-27.0	-5.9	-6.8	24.4*
CCCCN(C(=O)c1ccc(S(=O)(=O)N(C)c2ccccc2)cc1)c1c(N)n(CCC)c(=O)[nH]c1=O	-3.4	-2.5	-14.3	-1.2	-1.8	-3.3
O=C(Nc1ncc2c(n1)-c1ccccc1OC2)c1ccc(F)cc1	11.0	-234.8	i	5.2	6.9	-2.0
c1ccc(-n2nnnc2NCCCN2CCOCC2)cc1	-1.3	-2.4	-3.3	-4.5	.	30.4*
O=C(CN1C(=O)NC(Cc2c[nH]c3ccccc23)C1=O)Nc1cccc(S(=O)(=O)N2CCCC2)c1 (stereo not given)	11.0	1.8	4.0	5.4	-4.3	-12.7
CCNS(=O)(=O)c1ccc(CCC(=O)O)cc1	11.5	-2.7	-6.2	-0.2	19.3	25.6*
COc1cccc(NC(=O)C2CCCN2C(=O)NC2CCC(C)CC2)c1 (stereo not given)	.	-1.9	-3.3	.	.	.
COc1cccc(NC(=O)Nc2ccc(Br)cn2)c1	2.0	-3.0	3.8	-3.8	-4.1	8.6
CCN(CC)S(=O)(=O)c1cccc2nsnc12	-5.5	5.4	14.7	-8.9	-2.7	26.6*
Cc1cc(C)nc(NC(=O)CSc2nc3ccccc3s2)n1	29.2	-2.9	-3.4	-5.6	-6.4	4.5

Bioassay records deposited in PubChem by several laboratories.
